The species named for data set [1] is Rattus norvegicus. The experiment in a line: Duration of action in rat. Type of data set: ADME, organism-based. Conditions: in vivo. A digest of the protocol:
(§1)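 In rats, phenylephrine-induced contraction of the prostate was measured in vivo. Antagonist potency is expressed as AD₅₀ in µg/kg. Duration of action is given in hours.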

The target of data set [2] is T1, Alpha-1A adrenergic receptor (Rattus norvegicus) (UniProt P43140).
T1 sequence (whole entry): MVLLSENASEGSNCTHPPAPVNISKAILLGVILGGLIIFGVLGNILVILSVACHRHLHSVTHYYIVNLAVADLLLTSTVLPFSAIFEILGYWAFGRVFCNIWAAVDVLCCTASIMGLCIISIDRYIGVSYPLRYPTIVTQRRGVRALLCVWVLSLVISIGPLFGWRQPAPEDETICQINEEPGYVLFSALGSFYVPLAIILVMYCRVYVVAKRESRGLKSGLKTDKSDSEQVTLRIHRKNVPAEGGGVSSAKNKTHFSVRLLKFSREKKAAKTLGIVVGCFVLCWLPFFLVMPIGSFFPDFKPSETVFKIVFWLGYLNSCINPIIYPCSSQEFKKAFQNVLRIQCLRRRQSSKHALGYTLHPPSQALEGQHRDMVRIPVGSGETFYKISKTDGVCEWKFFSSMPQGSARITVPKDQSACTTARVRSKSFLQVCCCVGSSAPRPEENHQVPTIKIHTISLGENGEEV
The experiment in a line: (§2) Binding affinity radioligand).

Data set [3] deals with Adrenergic receptor alpha-1 (Rattus norvegicus) (UniProt P15823+P23944+P43140). The description is as §2. Type of data set: protein assay.
The species named for data set [4] is Rattus norvegicus. In words: Inhibition of phenylephrine induced contraction of the rat prostate. Type of data set: functional, Prostate gland. The method in brief:
as §1

The nature of data set [5]: Fold selectivity against alpha 1A adrenergic receptor over alpha 2A, 2B and 2C adrenergic receptors. The method in brief: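 Ki ratio derived from radioligand displacement at recombinant human adrenoceptors: α1a with [³H]prazosin, and α2a, α2b and α2c with [³H]rauwolscine, on membranes from cultured cells.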
Data set [6] is described as follows: oral bioavailability in dog. It is filed as ADME, organism-based, Canis lupus familiaris. The conditions noted are these: in vivo.
A short description of data set [7]: oral bioavailability in rat. Type of data set: ADME, organism-based. Conditions: in vivo. The method in brief: (§3)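 In rats, the compound was given at 3 mg/kg iv and 10 mg/kg po. Plasma AUC was measured for each route, with oral bioavailability and plasma half-life derived from the plasma profiles.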
The nature of data set [8]: Plasma half life in dog. Type of data set: ADME, organism-based, Canis lupus familiaris.
A short description of data set [9]: Plasma half life in rat. Type of data set: ADME, organism-based. A digest of the protocol: as §3
Data set [10] addresses T2, Alpha-1D adrenergic receptor (Homo sapiens, UniProt P25100).
T2 sequence (P25100 whole entry): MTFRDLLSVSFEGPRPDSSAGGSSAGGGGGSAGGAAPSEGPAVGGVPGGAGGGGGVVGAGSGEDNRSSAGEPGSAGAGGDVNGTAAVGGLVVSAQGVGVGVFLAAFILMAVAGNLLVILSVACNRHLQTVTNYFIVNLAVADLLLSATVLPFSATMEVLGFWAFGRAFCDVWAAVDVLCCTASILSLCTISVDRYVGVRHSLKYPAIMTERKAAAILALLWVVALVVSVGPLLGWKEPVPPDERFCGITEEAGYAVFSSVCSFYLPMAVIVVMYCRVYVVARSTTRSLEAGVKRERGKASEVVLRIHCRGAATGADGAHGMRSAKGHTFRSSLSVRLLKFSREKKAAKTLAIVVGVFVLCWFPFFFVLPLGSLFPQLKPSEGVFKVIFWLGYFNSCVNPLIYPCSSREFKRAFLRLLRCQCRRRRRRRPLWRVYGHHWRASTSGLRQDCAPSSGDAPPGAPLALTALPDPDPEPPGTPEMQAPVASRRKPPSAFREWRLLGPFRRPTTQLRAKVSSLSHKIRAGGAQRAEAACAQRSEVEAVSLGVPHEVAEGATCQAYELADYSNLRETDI
In words: In vitro binding affinity against Alpha-1D adrenergic receptor at recombinant human receptor. The conditions noted are these: in the assay text read “at recombinant human receptor” for “of human liver microsomes”. The method in brief: (§4)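 Radioligand displacement on membranes from cultured cells expressing recombinant human α1a, α1b or α1d adrenoceptors, using [³H]prazosin as radioligand; Ki values reported.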

The target in data set [11] is T3, Alpha-1A adrenergic receptor (Homo sapiens, UniProt P35348).
T3 sequence (P35348 whole entry): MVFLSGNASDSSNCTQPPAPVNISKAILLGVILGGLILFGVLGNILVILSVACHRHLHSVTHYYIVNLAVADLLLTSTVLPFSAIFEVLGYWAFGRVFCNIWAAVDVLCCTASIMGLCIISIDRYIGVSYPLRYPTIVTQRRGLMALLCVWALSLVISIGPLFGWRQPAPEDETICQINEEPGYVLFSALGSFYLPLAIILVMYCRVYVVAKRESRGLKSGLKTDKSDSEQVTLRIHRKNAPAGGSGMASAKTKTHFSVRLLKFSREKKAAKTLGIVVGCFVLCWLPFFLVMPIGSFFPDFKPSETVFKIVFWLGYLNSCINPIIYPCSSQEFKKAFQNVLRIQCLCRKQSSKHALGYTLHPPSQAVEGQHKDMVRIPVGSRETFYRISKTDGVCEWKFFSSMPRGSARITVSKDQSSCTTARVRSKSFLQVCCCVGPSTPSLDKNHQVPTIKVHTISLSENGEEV
The experiment in a line: In vitro binding affinity against Alpha-1A adrenergic receptor […]. A digest of the protocol:
as §4

The target in a further data set is Mu-type opioid receptor (Homo sapiens, UniProt P35372). In words: Binding affinity against opioid receptor using [3H]-DAMGO as radioligand.
For data set [12], the target named is T4, Alpha-1B adrenergic receptor (Homo sapiens, UniProt P35368).
T4 sequence (P35368 whole entry): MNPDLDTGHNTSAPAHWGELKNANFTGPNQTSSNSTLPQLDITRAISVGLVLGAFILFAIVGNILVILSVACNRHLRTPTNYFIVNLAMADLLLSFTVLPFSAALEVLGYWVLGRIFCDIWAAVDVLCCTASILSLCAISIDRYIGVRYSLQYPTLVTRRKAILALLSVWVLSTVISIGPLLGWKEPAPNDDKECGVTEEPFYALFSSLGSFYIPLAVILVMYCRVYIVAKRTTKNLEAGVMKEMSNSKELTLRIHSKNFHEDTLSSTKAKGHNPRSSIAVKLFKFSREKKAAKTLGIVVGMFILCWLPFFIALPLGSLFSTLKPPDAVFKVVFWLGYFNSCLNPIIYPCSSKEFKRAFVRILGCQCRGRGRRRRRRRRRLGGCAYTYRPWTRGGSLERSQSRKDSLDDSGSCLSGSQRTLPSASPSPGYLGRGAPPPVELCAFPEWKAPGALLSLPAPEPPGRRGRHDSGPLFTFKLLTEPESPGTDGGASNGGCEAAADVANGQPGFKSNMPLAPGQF
The experiment in a line: In vitro binding affinity against Alpha-1B adrenergic receptor at recombinant human receptor.

We go through two molecules from ChEMBL document CHEMBL1132478, “Design and synthesis of novel alpha(1)(a) adrenoceptor-selective antagonists. 3. Approaches to eliminate opioid agonist metabolites by using substituted phenylpiperazine side chains” (J Med Chem, 1999).

“And” between values parts separate entries of the source, which are not always exact repeats. Equal entries are not always repeated.

Mu-type opioid receptor, sequence (P35372 whole entry): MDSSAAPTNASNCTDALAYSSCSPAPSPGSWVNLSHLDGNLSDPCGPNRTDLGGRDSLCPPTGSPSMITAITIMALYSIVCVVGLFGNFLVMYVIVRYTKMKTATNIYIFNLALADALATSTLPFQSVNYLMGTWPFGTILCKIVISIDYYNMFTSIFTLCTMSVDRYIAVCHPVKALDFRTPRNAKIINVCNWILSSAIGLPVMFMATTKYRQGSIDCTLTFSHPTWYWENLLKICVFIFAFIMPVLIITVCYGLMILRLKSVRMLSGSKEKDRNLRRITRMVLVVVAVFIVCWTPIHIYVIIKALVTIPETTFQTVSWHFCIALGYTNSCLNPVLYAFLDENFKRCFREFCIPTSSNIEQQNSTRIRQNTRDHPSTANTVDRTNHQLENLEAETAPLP
Adrenergic receptor alpha-1 (Rattus norvegicus), sequence (P15823 whole entry, looked up, one chain of several): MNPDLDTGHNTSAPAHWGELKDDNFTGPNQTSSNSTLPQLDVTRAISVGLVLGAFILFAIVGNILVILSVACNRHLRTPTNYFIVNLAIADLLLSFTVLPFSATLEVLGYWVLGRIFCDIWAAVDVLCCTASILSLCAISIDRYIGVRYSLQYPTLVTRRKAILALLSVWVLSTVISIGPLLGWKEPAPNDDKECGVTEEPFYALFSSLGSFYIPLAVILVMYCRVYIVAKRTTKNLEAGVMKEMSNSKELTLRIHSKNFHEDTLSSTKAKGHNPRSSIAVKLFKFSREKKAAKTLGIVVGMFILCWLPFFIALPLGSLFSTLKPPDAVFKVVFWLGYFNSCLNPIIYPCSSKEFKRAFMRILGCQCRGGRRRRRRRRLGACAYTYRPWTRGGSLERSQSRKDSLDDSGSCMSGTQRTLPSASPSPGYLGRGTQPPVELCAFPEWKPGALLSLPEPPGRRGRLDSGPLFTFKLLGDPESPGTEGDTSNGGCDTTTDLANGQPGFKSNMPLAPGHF
Adrenergic receptor alpha-1 (Rattus norvegicus), sequence (P23944 whole entry, looked up, one chain of several): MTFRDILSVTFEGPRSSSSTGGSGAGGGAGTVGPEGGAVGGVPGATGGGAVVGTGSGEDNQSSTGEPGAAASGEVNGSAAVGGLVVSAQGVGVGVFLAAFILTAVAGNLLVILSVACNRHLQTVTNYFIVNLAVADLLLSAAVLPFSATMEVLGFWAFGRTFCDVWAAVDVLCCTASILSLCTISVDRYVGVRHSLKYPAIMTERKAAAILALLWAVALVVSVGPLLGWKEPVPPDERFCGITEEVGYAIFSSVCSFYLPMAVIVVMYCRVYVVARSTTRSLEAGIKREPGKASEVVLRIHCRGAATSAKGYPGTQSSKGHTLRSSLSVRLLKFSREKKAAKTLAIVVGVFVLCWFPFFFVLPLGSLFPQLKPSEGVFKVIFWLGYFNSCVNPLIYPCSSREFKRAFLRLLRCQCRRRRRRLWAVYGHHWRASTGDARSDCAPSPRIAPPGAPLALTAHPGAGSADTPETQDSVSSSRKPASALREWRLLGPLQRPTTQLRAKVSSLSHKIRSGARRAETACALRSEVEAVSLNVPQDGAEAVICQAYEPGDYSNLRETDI

In the case of `CCC1=C(C(N)=O)C(c2ccc(F)c(F)c2)N(C(=O)NCCCN2CCC(C(=O)OC)(c3ccccc3)CC2)C(=O)N1` (configuration not stated), the Duration of action in the data set filed under Rattus norvegicus [1] is more than 4 h. For the same molecule, the Kb is 0.4 nM in data set [2] and more than 1000 nM in data set [3]. The AD50 in the data set listed under Rattus norvegicus [4] worked out at 0.02 mg/kg. In data set [5], this molecule gave a Fold selectivity of more than 3200.
Regarding `COC(=O)C1=C(C)NC(=O)N(C(=O)NCCCN2CCN(c3ccccc3C(N)=O)CC2)C1c1ccc(F)c(F)c1` (configuration not stated), the figures for the bioavailability in [6] and in data set [7] were 4% and 13%, respectively. Also, in the data set filed under Rattus norvegicus [1], the Duration of action was more than 4 h. Also, the half-life in data set [8] was 2.4 h; in [9], 2 h. Also, the Ki is 250 nM and 310 nM in [10]; 0.12 nM and 0.26 nM in [11]; more than 30000 nM on Mu-type opioid receptor; 190 nM and 135 nM in data set [12]. For the same molecule, the Kb in [2] was determined as 0.3 nM. In the data set filed under Rattus norvegicus [4], this molecule gave an AD50 of 0.022 mg/kg. The molecule further had a Fold selectivity in data set [5] of more than 3000.

Usually bioavailability stands for dose-corrected exposure relative to a reference, in per cent. Read a low bioavailability as little systemic uptake. What is called half-life is how long it takes for the measured level to halve. Read a low half-life as fast loss. One may read the Ki as a measure of affinity in units of concentration, obtained from inhibition or displacement.
